Assay results collected from several papers.
Compare with care: the assays were run in different laboratories.
Target: Interferon-induced, double-stranded RNA-activated protein kinase (EIF2AK2, Homo sapiens, UniProt P19525)

SMILES	assay	setting	remaining binding [%]
O=C(c1ccc(Nc2ncc(Cl)c(-c3cc4ccccc4s3)n2)cc1)N1CCC(N2CCCC2)CC1	binding, competition with immobilised ligand	1 µM	22
O=C(O)c1cc(-c2ccc(C3CCNCC3)cc2)c2ccc(-c3ccc(C(F)(F)F)cc3)cc2c1	cell-free assay, competition with immobilised ligand	1 µM	100
N[C@H]1CCN(c2nccc(-c3cnn4ncccc34)n2)C1	binding	1 µM	100
O=C(c1ccc(Nc2ncc(Cl)c(-c3ccc(Cl)s3)n2)cc1)N1CCC(N2CCCC2)CC1	binding, competition with immobilised ligand	1 µM	14
CN(c1nccc(-c2cnn3ncccc23)n1)C1CC1	binding	1 µM	100
O=C(NCCCN1CCOCC1)c1ccc(Nc2nccc(-c3cc4ccccc4s3)n2)cc1	binding, competition with immobilised ligand	1 µM	64
CNC(=O)[C@@H]1CC[C@@H](n2c(-c3ccc4cnccc4c3)nc3ccc(C(=O)NCc4cccc(C(N)=O)c4)cc32)C1	binding, competition with immobilised ligand	1 µM	94
Cc1cnn2ncc(-c3ccnc(N(C)C)n3)c2c1	binding	1 µM	100
Nc1ncc2c(n1)-c1c([nH]c3ccc(C#CC4CC4)cc13)CCCC2	binding, competition with immobilised ligand	1 µM	100
CN(CCCC(F)(F)F)c1nccc(-c2cnn3ncccc23)n1	binding	1 µM	100
O=C(O)[C@H]1[C@H](Cn2nnc3ccccc3c2=O)CC[C@@H]1C(=O)c1ccc(OCCC2CCOCC2)cc1	cell-free assay, competition with immobilised ligand	1 µM	91
CCN1CCN(Cc2ccc(C(=O)Nc3ccc(C)c(Oc4ccc5c(c4)CC(=O)N5)c3)cc2C(F)(F)F)CC1	binding, competition with immobilised ligand	1 µM	96
O=c1nc(-c2ccccn2)sc2ccccc12	binding, competition with immobilised ligand	1 µM	100
COc1cnc(Nc2cccc(S(N)(=O)=O)c2)nc1N1CCN(c2ccccc2)CC1	binding, competition with immobilised ligand	1 µM	97
CN(C)c1ncnc(-c2ccc3nc(Nc4cc(CN5CCN(C(=O)CC(F)(F)F)CC5)ccn4)[nH]c3c2)c1Cl	cell-free assay, competition with immobilised ligand	1 µM	100
CC1CCCN1c1nccc(-c2cnn3ncccc23)n1 (centres unmarked)	binding	1 µM	100
O=C(NCc1ncc(C(F)(F)F)cc1Cl)c1ccc2c(c1)C1(CCS(=O)(=O)CC1)[C@@H](C1CC1)N2S(=O)(=O)c1ccc(F)cc1	cell-free assay, competition with immobilised ligand	1 µM	97
O=C(Nc1c[nH]nc1C(=O)NC1CCNCC1)c1cc(F)cc(F)c1	binding, competition with immobilised ligand	1 µM	100
CCOC(=O)c1cc2cc(-c3cc(C(=O)NCc4ccc(C(=O)O)cc4)nn3C)ccc2[nH]1	cell-free assay, competition with immobilised ligand	0.1 µM	100
F[C@@H]1CCN(c2nccc(-c3cnn4ncccc34)n2)C1	binding	1 µM	100
